ChEMBL document CHEMBL4689842, “EUbOPEN Chemogenomics Library wave 1” (2021)

Test system: Fibroblast
Test: Multiplex assay against human fibroblast
Type: toxicity, cell-based
Method in brief: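 Four dyes were applied at seeding to live cells: Hoechst33342, BioTracker Green Microtubule Cytoskeleton Dye, MitoTracker Red and Annexin V Alexa Fluor 680. Imaging after compound addition used a CQ1 microscope at 37°C and 5% CO2. CellPathfinder machine-learning gating then sorted cells into Hoechst high-intensity objects or normal cells, normal cells into healthy, pyknosed or fragmented nuclei, and pyknosed cells into mitotic or apoptotic, with tubulin, mitochondrial-mass and membrane-permeability phenotypes given as per cents of healthy-nucleus cells.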

[1] = 12 h, 1 µM, compound concentration 1 uM, replicate 1
[2] = 12 h, 1 µM, compound concentration 1 uM, replicate 2
[3] = 12 h, 10 µM, compound concentration 10 uM, replicate 1
[4] = 12 h, 10 µM, compound concentration 10 uM, replicate 2
[5] = 24 h, 1 µM, compound concentration 1 uM, replicate 1
[6] = 24 h, 1 µM, compound concentration 1 uM, replicate 2
[7] = 24 h, 10 µM, compound concentration 10 uM, replicate 1
[8] = 24 h, 10 µM, compound concentration 10 uM, replicate 2

COc1cc2c(Nc3ccc(NC(=O)c4ccccc4)cc3)ncnc2cc1OCCCN1CCOCC1
Population Apoptotic (%) [1]: 55%
Population Fragmented Nuclei (%) [1]: 25%
Population Healthy Nuclei (%) [1]: 53%
Population Hoechst High Intensity Objects (%) [1]: 35%
Population Membrane Permeable-Phenotype (%) [1]: 9%
Population Mitochondria Different-Phenotype (%) [1]: 10%
Population Mitotic Cells (%) [1]: 44%
Population Normal (%) [1]: 64%
Population Pyknosed Nuclei (%) [1]: 20%
Population Tubulin-Different-Phenotype (%) [1]: 41%
Total Cell Count [1]: 470
Population Apoptotic (%) [2]: 33%
Population Fragmented Nuclei (%) [2]: 44%
Population Healthy Nuclei (%) [2]: 46%
Population Hoechst High Intensity Objects (%) [2]: 30%
Population Membrane Permeable-Phenotype (%) [2]: 22%
Population Mitochondria Different-Phenotype (%) [2]: 12%
Population Mitotic Cells (%) [2]: 66%
Population Normal (%) [2]: 69%
Population Pyknosed Nuclei (%) [2]: 8%
Population Tubulin-Different-Phenotype (%) [2]: 64%
Total Cell Count [2]: 97
Population Apoptotic (%) [3]: 82%
Population Fragmented Nuclei (%) [3]: 39%
Population Healthy Nuclei (%) [3]: 49%
Population Hoechst High Intensity Objects (%) [3]: 19%
Population Membrane Permeable-Phenotype (%) [3]: 9%
Population Mitochondria Different-Phenotype (%) [3]: 5%
Population Mitotic Cells (%) [3]: 17%
Population Normal (%) [3]: 80%
Population Pyknosed Nuclei (%) [3]: 11%
Population Tubulin-Different-Phenotype (%) [3]: 4%
Total Cell Count [3]: 250
Population Apoptotic (%) [4]: 0%
Population Fragmented Nuclei (%) [4]: 70%
Population Healthy Nuclei (%) [4]: 27%
Population Hoechst High Intensity Objects (%) [4]: 41%
Population Membrane Permeable-Phenotype (%) [4]: 0%
Population Mitochondria Different-Phenotype (%) [4]: 7%
Population Mitotic Cells (%) [4]: 100%
Population Normal (%) [4]: 58%
Population Pyknosed Nuclei (%) [4]: 2%
Population Tubulin-Different-Phenotype (%) [4]: 7%
Total Cell Count [4]: 82
Population Apoptotic (%) [5]: 61%
Population Fragmented Nuclei (%) [5]: 26%
Population Healthy Nuclei (%) [5]: 47%
Population Hoechst High Intensity Objects (%) [5]: 46%
Population Membrane Permeable-Phenotype (%) [5]: 14%
Population Mitochondria Different-Phenotype (%) [5]: 17%
Population Mitotic Cells (%) [5]: 38%
Population Normal (%) [5]: 53%
Population Pyknosed Nuclei (%) [5]: 26%
Population Tubulin-Different-Phenotype (%) [5]: 59%
Total Cell Count [5]: 391
Population Apoptotic (%) [6]: 58%
Population Fragmented Nuclei (%) [6]: 34%
Population Healthy Nuclei (%) [6]: 42%
Population Hoechst High Intensity Objects (%) [6]: 41%
Population Membrane Permeable-Phenotype (%) [6]: 23%
Population Mitochondria Different-Phenotype (%) [6]: 33%
Population Mitotic Cells (%) [6]: 41%
Population Normal (%) [6]: 58%
Population Pyknosed Nuclei (%) [6]: 24%
Population Tubulin-Different-Phenotype (%) [6]: 52%
Total Cell Count [6]: 85
Population Apoptotic (%) [7]: 76%
Population Fragmented Nuclei (%) [7]: 31%
Population Healthy Nuclei (%) [7]: 55%
Population Hoechst High Intensity Objects (%) [7]: 22%
Population Membrane Permeable-Phenotype (%) [7]: 6%
Population Mitochondria Different-Phenotype (%) [7]: 3%
Population Mitotic Cells (%) [7]: 24%
Population Normal (%) [7]: 77%
Population Pyknosed Nuclei (%) [7]: 13%
Population Tubulin-Different-Phenotype (%) [7]: 5%
Total Cell Count [7]: 248
Population Apoptotic (%) [8]: 66%
Population Fragmented Nuclei (%) [8]: 69%
Population Healthy Nuclei (%) [8]: 25%
Population Hoechst High Intensity Objects (%) [8]: 32%
Population Membrane Permeable-Phenotype (%) [8]: 15%
Population Mitochondria Different-Phenotype (%) [8]: 7%
Population Mitotic Cells (%) [8]: 33%
Population Normal (%) [8]: 67%
Population Pyknosed Nuclei (%) [8]: 5%
Population Tubulin-Different-Phenotype (%) [8]: 15%
Total Cell Count [8]: 77

c1ccc2oc(-c3csc(C4CCN(Cc5nc6ncccc6[nH]5)CC4)n3)cc2c1
Population Apoptotic (%) [1]: 73%
Population Fragmented Nuclei (%) [1]: 30%
Population Healthy Nuclei (%) [1]: 55%
Population Hoechst High Intensity Objects (%) [1]: 15%
Population Membrane Permeable-Phenotype (%) [1]: 9%
Population Mitochondria Different-Phenotype (%) [1]: 10%
Population Mitotic Cells (%) [1]: 26%
Population Normal (%) [1]: 85%
Population Pyknosed Nuclei (%) [1]: 13%
Population Tubulin-Different-Phenotype (%) [1]: 12%
Total Cell Count [1]: 160
Population Apoptotic (%) [2]: 25%
Population Fragmented Nuclei (%) [2]: 59%
Population Healthy Nuclei (%) [2]: 28%
Population Hoechst High Intensity Objects (%) [2]: 34%
Population Membrane Permeable-Phenotype (%) [2]: 15%
Population Mitochondria Different-Phenotype (%) [2]: 5%
Population Mitotic Cells (%) [2]: 75%
Population Normal (%) [2]: 65%
Population Pyknosed Nuclei (%) [2]: 11%
Population Tubulin-Different-Phenotype (%) [2]: 26%
Total Cell Count [2]: 103
Population Apoptotic (%) [3]: 63%
Population Fragmented Nuclei (%) [3]: 25%
Population Healthy Nuclei (%) [3]: 55%
Population Hoechst High Intensity Objects (%) [3]: 11%
Population Membrane Permeable-Phenotype (%) [3]: 3%
Population Mitochondria Different-Phenotype (%) [3]: 1%
Population Mitotic Cells (%) [3]: 36%
Population Normal (%) [3]: 88%
Population Pyknosed Nuclei (%) [3]: 19%
Population Tubulin-Different-Phenotype (%) [3]: 4%
Total Cell Count [3]: 190
Population Apoptotic (%) [4]: 66%
Population Fragmented Nuclei (%) [4]: 65%
Population Healthy Nuclei (%) [4]: 28%
Population Hoechst High Intensity Objects (%) [4]: 35%
Population Membrane Permeable-Phenotype (%) [4]: 21%
Population Mitochondria Different-Phenotype (%) [4]: 0%
Population Mitotic Cells (%) [4]: 33%
Population Normal (%) [4]: 64%
Population Pyknosed Nuclei (%) [4]: 6%
Population Tubulin-Different-Phenotype (%) [4]: 0%
Total Cell Count [4]: 76
Population Apoptotic (%) [5]: 50%
Population Fragmented Nuclei (%) [5]: 38%
Population Healthy Nuclei (%) [5]: 51%
Population Hoechst High Intensity Objects (%) [5]: 12%
Population Membrane Permeable-Phenotype (%) [5]: 10%
Population Mitochondria Different-Phenotype (%) [5]: 4%
Population Mitotic Cells (%) [5]: 50%
Population Normal (%) [5]: 87%
Population Pyknosed Nuclei (%) [5]: 9%
Population Tubulin-Different-Phenotype (%) [5]: 17%
Total Cell Count [5]: 165
Population Apoptotic (%) [6]: 25%
Population Fragmented Nuclei (%) [6]: 64%
Population Healthy Nuclei (%) [6]: 28%
Population Hoechst High Intensity Objects (%) [6]: 39%
Population Membrane Permeable-Phenotype (%) [6]: 25%
Population Mitochondria Different-Phenotype (%) [6]: 0%
Population Mitotic Cells (%) [6]: 75%
Population Normal (%) [6]: 60%
Population Pyknosed Nuclei (%) [6]: 7%
Population Tubulin-Different-Phenotype (%) [6]: 25%
Total Cell Count [6]: 92
Population Apoptotic (%) [7]: 90%
Population Fragmented Nuclei (%) [7]: 26%
Population Healthy Nuclei (%) [7]: 59%
Population Hoechst High Intensity Objects (%) [7]: 11%
Population Membrane Permeable-Phenotype (%) [7]: 2%
Population Mitochondria Different-Phenotype (%) [7]: 0%
Population Mitotic Cells (%) [7]: 9%
Population Normal (%) [7]: 88%
Population Pyknosed Nuclei (%) [7]: 13%
Population Tubulin-Different-Phenotype (%) [7]: 2%
Total Cell Count [7]: 183
Population Apoptotic (%) [8]: 100%
Population Fragmented Nuclei (%) [8]: 59%
Population Healthy Nuclei (%) [8]: 34%
Population Hoechst High Intensity Objects (%) [8]: 34%
Population Membrane Permeable-Phenotype (%) [8]: 13%
Population Mitochondria Different-Phenotype (%) [8]: 6%
Population Mitotic Cells (%) [8]: 0%
Population Normal (%) [8]: 65%
Population Pyknosed Nuclei (%) [8]: 6%
Population Tubulin-Different-Phenotype (%) [8]: 0%
Total Cell Count [8]: 67
